Assay results from ChEMBL document CHEMBL5653631, “A Potent and Selective ULK1 Inhibitor Suppresses Autophagy and Sensitizes Cancer Cells to Nutrient Stress” (iScience, 2018).
Blank lines part the entries; values can stand above or below the compound they belong to.

How the values were obtained:
[1] = target: MAP kinase-activated protein kinase 2 (Homo sapiens) (UniProt P49137); assay: Inhibition of human recombinant MAPKAPK2 at 500 nM related to control ULK1
[2] = target: Tyrosine-protein kinase JAK1 (Homo sapiens) (UniProt P23458); assay: Inhibition of human recombinant JAK1 at 500 nM related to control ULK1
[3] = target: Cyclin-dependent kinase 2 (Homo sapiens) (UniProt P24941); assay: Inhibition of human recombinant CDK2 at 500 nM in presence of ATP by radiometric assay relative to control
[4] = target: Proto-oncogene tyrosine-protein kinase ROS (Homo sapiens) (UniProt P08922); assay: Inhibition of human recombinant ROS at 500 nM related to control ULK1
[5] = target: T1, Dual specificity mitogen-activated protein kinase kinase 6 (Homo sapiens) (UniProt P52564); assay: Inhibition of human recombinant MAP2K6 at 500 nM related to control ULK1
T1 sequence (whole entry): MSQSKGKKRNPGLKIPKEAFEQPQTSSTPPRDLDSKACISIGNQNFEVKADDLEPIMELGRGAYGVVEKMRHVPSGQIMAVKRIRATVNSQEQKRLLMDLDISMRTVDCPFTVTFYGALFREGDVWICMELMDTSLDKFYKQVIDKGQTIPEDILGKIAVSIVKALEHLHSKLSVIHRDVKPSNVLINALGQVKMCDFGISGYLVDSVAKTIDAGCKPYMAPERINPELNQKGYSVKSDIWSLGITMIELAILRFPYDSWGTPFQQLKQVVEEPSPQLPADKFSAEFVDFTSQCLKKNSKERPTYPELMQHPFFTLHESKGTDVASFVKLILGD

[6] = target: Calcium/calmodulin-dependent protein kinase type II subunit beta (Homo sapiens) (UniProt Q13554); assay: Inhibition of human recombinant CaMK2b at 40 nM in presence of ATP by radiometric assay relative to control
[7] = target: Tyrosine-protein kinase ABL2 (Homo sapiens) (UniProt P42684); assay: Inhibition of human recombinant ABL2 at 40 nM in presence of ATP by radiometric assay relative to control
In short: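 Panel of 327 recombinant human kinases in radiometric activity assays, each screened in duplicate at a single inhibitor concentration; percent activity remaining relative to vehicle control, percent inhibition taken as 100 minus activity remaining.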

[8] = target: T2, TGF-beta receptor type-1 (Homo sapiens) (UniProt P36897); assay: Inhibition of human recombinant TGFbR1 at 40 nM related to control ULK1
T2 sequence (whole entry): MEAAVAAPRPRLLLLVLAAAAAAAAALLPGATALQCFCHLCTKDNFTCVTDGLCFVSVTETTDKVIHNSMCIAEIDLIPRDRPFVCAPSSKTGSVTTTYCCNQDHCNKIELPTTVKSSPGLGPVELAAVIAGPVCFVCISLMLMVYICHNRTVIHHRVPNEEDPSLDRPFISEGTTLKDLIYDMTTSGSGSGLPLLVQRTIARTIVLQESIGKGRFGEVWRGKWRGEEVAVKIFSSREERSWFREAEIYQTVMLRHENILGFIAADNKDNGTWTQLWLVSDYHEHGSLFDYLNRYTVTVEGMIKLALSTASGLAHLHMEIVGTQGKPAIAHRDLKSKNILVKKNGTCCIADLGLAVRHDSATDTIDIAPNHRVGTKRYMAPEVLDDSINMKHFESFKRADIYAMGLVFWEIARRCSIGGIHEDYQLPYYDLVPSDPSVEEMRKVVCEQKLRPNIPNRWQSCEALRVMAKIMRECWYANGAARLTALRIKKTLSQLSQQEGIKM

[9] = target: Fibroblast growth factor receptor 2 (Homo sapiens) (UniProt P21802); assay: Inhibition of human recombinant FGFR2 at 15 nM in presence of ATP by radiometric assay relative to control
[10] = target: T3, Serine/threonine-protein kinase Chk1 (Homo sapiens) (UniProt O14757); assay: Inhibition of human recombinant CHK1 at 15 nM in presence of ATP by radiometric assay relative to control
T3 sequence (whole entry): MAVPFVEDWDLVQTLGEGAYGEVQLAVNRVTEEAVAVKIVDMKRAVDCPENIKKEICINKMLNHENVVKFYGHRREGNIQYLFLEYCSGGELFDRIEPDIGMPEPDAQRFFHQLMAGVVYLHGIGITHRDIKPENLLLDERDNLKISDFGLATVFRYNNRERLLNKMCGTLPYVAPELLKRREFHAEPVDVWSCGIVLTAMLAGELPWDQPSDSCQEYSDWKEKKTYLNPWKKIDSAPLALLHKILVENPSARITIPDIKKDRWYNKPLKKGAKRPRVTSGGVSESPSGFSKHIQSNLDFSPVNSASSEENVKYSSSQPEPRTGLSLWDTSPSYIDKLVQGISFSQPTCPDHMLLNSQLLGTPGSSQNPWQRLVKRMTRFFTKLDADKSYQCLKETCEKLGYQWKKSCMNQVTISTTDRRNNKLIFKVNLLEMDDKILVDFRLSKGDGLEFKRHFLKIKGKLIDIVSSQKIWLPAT

[11] = target: RAF proto-oncogene serine/threonine-protein kinase (Homo sapiens) (UniProt P04049); assay: Inhibition of human recombinant RAF1 at 15 nM in presence of ATP by radiometric assay relative to control
[12] = target: T4, Tyrosine-protein kinase ZAP-70 (Homo sapiens) (UniProt P43403); assay: Inhibition of human recombinant ZAP70 at 15 nM related to control ULK1
T4 sequence (whole entry): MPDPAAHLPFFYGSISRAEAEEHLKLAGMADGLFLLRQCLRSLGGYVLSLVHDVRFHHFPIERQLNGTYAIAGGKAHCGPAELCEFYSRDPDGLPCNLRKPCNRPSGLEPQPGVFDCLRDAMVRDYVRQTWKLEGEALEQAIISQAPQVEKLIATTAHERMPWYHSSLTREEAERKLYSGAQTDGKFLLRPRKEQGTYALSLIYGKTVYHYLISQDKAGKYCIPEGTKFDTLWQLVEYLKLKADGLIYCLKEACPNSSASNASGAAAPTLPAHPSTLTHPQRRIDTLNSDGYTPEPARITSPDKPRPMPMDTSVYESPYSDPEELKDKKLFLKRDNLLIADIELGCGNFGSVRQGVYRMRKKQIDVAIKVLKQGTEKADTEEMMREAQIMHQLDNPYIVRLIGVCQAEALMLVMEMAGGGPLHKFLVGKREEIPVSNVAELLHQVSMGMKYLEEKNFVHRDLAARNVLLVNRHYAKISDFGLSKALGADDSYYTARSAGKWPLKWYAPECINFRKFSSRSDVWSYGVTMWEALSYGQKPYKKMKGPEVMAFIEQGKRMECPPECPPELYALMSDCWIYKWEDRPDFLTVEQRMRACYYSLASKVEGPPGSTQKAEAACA

[13] = species: Homo sapiens; assay: Inhibition of human recombinant ABL at 15 nM related to control ULK1
[14] = target: Ribosomal protein S6 kinase alpha-6 (Homo sapiens) (UniProt Q9UK32); assay: Inhibition of human recombinant RSK4 at 15 nM in presence of ATP by radiometric assay relative to control

Tyrosine-protein kinase JAK1 (Homo sapiens), sequence (P23458 whole entry): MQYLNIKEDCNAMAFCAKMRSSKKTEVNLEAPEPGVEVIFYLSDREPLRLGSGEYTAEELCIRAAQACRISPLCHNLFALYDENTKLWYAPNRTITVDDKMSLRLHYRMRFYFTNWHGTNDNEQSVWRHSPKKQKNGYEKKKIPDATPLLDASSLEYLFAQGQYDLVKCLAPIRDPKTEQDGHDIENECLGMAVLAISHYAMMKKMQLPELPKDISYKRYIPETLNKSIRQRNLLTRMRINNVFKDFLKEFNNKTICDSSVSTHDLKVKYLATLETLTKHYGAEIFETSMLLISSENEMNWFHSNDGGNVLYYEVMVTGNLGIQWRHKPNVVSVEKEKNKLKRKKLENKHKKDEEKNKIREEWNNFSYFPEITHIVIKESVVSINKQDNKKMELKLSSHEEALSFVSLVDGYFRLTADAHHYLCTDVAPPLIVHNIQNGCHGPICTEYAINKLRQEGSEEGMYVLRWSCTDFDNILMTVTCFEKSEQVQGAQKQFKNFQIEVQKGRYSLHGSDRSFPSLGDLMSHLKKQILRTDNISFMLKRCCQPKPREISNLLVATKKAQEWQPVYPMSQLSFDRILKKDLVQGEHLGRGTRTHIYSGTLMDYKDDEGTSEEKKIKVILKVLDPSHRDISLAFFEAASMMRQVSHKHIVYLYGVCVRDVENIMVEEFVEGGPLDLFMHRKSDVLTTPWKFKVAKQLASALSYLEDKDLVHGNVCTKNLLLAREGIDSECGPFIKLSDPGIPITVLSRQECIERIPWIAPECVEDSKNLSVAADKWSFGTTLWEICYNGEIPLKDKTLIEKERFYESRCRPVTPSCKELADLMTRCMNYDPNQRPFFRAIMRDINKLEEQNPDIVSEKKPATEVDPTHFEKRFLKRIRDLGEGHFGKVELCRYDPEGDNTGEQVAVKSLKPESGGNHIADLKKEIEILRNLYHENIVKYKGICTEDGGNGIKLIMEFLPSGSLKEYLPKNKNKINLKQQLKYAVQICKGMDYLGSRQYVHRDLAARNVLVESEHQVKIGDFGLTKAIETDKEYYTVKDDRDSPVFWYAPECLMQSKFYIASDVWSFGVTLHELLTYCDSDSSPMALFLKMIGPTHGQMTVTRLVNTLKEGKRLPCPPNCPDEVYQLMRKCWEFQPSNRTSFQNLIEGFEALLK
Proto-oncogene tyrosine-protein kinase ROS (Homo sapiens), sequence (P08922 whole entry): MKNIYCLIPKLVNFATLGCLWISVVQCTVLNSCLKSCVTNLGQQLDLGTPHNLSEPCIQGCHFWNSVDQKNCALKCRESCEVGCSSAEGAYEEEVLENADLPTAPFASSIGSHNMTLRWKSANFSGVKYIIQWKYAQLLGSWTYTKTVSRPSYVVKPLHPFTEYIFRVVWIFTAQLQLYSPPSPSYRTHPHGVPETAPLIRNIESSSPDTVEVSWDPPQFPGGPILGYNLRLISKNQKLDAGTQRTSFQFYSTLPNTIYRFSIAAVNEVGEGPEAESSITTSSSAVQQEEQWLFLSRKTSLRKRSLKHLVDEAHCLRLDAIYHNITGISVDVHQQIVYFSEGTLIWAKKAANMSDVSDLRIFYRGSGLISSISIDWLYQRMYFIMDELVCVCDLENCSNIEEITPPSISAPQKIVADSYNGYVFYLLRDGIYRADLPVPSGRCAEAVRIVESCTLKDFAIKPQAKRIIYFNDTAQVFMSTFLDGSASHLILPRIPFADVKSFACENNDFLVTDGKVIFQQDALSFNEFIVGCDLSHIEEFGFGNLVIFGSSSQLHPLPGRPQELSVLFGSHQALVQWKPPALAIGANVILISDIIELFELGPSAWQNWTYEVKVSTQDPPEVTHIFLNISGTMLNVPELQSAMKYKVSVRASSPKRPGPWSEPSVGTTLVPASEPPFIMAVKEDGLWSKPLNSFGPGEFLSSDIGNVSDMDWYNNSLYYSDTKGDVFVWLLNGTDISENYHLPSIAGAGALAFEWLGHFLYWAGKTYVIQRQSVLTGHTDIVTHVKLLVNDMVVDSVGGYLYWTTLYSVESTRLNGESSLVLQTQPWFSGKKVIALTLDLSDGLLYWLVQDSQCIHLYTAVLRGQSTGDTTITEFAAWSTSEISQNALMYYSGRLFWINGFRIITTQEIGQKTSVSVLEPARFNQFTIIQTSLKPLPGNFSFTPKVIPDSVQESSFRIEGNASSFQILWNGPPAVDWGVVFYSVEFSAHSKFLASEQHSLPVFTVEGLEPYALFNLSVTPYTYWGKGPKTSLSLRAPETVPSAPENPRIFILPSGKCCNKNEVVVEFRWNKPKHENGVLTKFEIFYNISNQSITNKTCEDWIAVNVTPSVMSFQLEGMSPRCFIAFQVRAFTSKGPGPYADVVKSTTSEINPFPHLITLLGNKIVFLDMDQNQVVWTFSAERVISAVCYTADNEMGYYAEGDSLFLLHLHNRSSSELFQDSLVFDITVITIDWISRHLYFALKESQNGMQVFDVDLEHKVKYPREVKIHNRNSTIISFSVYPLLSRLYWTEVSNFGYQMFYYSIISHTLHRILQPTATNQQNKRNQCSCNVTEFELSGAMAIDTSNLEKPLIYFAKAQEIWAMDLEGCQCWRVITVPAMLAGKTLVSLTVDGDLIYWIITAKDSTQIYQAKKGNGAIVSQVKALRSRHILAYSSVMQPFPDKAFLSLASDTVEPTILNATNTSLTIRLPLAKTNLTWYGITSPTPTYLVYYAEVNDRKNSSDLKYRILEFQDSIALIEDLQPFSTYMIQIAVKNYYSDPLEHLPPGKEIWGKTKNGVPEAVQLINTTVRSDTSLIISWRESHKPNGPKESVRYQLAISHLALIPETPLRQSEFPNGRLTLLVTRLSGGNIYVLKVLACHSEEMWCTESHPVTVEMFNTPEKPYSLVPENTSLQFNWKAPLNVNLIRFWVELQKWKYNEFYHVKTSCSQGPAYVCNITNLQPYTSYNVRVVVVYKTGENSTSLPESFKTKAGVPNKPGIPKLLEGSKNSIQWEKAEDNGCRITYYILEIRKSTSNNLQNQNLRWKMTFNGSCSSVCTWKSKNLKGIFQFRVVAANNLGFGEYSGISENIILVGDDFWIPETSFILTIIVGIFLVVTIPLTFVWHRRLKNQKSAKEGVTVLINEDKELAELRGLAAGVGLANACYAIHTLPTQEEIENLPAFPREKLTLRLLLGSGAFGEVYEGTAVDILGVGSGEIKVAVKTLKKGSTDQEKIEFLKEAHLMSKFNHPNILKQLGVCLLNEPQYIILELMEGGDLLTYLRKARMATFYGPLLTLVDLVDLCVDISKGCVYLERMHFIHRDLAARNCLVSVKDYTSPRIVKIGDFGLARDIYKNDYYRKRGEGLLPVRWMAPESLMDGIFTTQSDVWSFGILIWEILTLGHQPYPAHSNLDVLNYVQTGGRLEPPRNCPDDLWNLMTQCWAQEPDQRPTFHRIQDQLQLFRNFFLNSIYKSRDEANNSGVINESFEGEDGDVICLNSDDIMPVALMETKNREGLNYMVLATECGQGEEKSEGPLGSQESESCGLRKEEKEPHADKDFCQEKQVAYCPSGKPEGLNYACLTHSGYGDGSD
Calcium/calmodulin-dependent protein kinase type II subunit beta (Homo sapiens), sequence (Q13554 whole entry): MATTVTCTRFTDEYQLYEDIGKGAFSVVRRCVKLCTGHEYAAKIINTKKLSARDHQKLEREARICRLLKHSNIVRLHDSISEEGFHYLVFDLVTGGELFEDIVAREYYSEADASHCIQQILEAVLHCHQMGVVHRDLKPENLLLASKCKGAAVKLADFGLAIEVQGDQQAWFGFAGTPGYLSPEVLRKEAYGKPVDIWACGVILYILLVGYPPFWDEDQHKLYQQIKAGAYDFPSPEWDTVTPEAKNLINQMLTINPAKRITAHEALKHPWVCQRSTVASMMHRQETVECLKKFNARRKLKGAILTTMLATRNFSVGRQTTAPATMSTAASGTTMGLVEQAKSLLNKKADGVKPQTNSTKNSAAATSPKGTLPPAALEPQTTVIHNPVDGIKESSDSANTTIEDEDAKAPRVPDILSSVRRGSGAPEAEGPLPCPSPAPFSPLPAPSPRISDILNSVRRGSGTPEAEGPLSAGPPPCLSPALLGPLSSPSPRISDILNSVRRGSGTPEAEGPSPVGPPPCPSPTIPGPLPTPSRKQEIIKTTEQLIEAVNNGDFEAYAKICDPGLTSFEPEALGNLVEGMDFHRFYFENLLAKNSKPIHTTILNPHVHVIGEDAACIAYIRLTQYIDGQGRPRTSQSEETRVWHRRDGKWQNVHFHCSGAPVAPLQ
RAF proto-oncogene serine/threonine-protein kinase (Homo sapiens), sequence (P04049 whole entry): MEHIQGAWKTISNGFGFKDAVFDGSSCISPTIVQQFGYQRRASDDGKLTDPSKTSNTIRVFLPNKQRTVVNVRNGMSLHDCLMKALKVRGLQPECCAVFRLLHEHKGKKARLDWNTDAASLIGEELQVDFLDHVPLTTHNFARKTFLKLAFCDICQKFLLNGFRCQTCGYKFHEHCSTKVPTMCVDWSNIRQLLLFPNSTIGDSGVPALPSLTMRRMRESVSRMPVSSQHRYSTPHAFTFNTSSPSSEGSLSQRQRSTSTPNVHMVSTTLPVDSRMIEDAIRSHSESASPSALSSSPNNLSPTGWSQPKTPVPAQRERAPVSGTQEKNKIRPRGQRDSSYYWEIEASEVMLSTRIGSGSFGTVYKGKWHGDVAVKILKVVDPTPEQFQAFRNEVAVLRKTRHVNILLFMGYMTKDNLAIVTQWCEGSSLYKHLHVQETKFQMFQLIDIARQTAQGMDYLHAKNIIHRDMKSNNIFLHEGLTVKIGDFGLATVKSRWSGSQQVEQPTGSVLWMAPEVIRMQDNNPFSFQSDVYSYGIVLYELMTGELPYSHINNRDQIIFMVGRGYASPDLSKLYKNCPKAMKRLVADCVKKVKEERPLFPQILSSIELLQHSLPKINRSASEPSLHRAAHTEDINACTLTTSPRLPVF

fold change (FC) [1]: 0
fold change (FC) [2]: 0.53
inhibition [3]: 4%
fold change (FC) [4]: 0
fold change (FC) [5]: 0.07
Compound: CNC(=O)c1ccccc1Oc1nc(Nc2cc(OC)c(OC)c(OC)c2)ncc1Br

inhibition [6]: 0%
inhibition [7]: 7%
fold change (FC) [8]: 0
Compound: O=C(N[C@@H](C1CC1)C(F)(F)F)c1cc(-c2cnn3cc(-c4ccc(F)cc4)cnc23)cs1

inhibition [9]: 0%
inhibition [10]: 0%
inhibition [11]: 8%
fold change (FC) [12]: 0
fold change (FC) [13]: 0.93
inhibition [14]: 0%
Compound: CC(C)[C@H](NC(=O)c1cc(-c2cnn3cc(-c4ccc(OCCN5CCCCC5)cc4)cnc23)cs1)C(F)(F)F
